Where “and” joins values, the source holds several entries; their conditions need not be identical. Equal entries are not always repeated.
Test system: U2OS
Experiment: Multiplex assay against U2OS
Format: toxicity, cell-based
Settings: human
How it was run: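 Live cells were stained at seeding with Hoechst33342, BioTracker Green Microtubule Cytoskeleton Dye, MitoTracker Red and Annexin V Alexa Fluor 680, then imaged on a CQ1 microscope at 37°C and 5% CO2 after compound addition. CellPathfinder machine-learning gating split cells into Hoechst high-intensity objects or normal cells. Normal cells were split into healthy, pyknosed or fragmented nuclei, and pyknosed cells into mitotic or apoptotic. Tubulin, mitochondrial-mass and membrane-permeability phenotypes are per cents of healthy-nucleus cells.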

[1] = 12 h, 1 µM, compound concentration 1 uM
[2] = 12 h, 10 µM, compound concentration 10 uM
[3] = 24 h, 1 µM, compound concentration 1 uM
[4] = 24 h, 10 µM, compound concentration 10 uM
[5] = 48 h, 1 µM, compound concentration 1 uM
[6] = 48 h, 10 µM, compound concentration 10 uM

Cc1c(C(=O)NCCCN(C)C)sc2ncnc(Nc3ccc(F)cc3OC(C)CF)c12 (stereo not drawn)
Population Apoptotic (%) [1]: 44.9% and 30.77%
Population Fragmented Nuclei (%) [1]: 1.42% and 2.65%
Population Healthy Nuclei (%) [1]: 84.66% and 80.13%
Population Hoechst High Intensity Objects (%) [1]: 0%
Population Membrane Permeable-Phenotype (%) [1]: 0.67% and 4.13%
Population Mitochondria Different-Phenotype (%) [1]: 0% and 15.7%
Population Mitotic Cells (%) [1]: 55.1% and 69.23%
Population Normal (%) [1]: 100%
Population Pyknosed Nuclei (%) [1]: 13.92% and 17.22%
Population Tubulin-Different-Phenotype (%) [1]: 2.68% and 0%
Total Cell Count [1]: 352 and 151
Population Apoptotic (%) [2]: 33.33% and 29.55%
Population Fragmented Nuclei (%) [2]: 6.74% and 4.73%
Population Healthy Nuclei (%) [2]: 69.66% and 65.54%
Population Hoechst High Intensity Objects (%) [2]: 0%
Population Membrane Permeable-Phenotype (%) [2]: 10.97% and 18.56%
Population Mitotic Cells (%) [2]: 66.67% and 70.45%
Population Normal (%) [2]: 100%
Population Pyknosed Nuclei (%) [2]: 23.6% and 29.73%
Population Tubulin-Different-Phenotype (%) [2]: 31.61% and 29.9%
Population Apoptotic (%) [3]: 56% and 51.85%
Population Fragmented Nuclei (%) [3]: 3.61% and 5.17%
Population Healthy Nuclei (%) [3]: 85.77% and 79.31%
Population Hoechst High Intensity Objects (%) [3]: 0%
Population Membrane Permeable-Phenotype (%) [3]: 1.49% and 4.35%
Population Mitotic Cells (%) [3]: 44% and 48.15%
Population Normal (%) [3]: 100%
Population Pyknosed Nuclei (%) [3]: 10.62% and 15.52%
Population Tubulin-Different-Phenotype (%) [3]: 1.98% and 0%
Total Cell Count [3]: 471 and 174
Population Apoptotic (%) [4]: 35% and 38.46%
Population Fragmented Nuclei (%) [4]: 3.34% and 4.57%
Population Healthy Nuclei (%) [4]: 63.26% and 58.29%
Population Hoechst High Intensity Objects (%) [4]: 0%
Population Membrane Permeable-Phenotype (%) [4]: 3.96% and 12.75%
Population Mitotic Cells (%) [4]: 65% and 61.54%
Population Normal (%) [4]: 100%
Population Pyknosed Nuclei (%) [4]: 33.4% and 37.14%
Population Tubulin-Different-Phenotype (%) [4]: 59.08% and 40.2%
Total Cell Count [4]: 479 and 175
Population Apoptotic (%) [5]: 48.89% and 51.28%
Population Fragmented Nuclei (%) [5]: 4.16% and 5.07%
Population Healthy Nuclei (%) [5]: 85.73% and 80.8%
Population Hoechst High Intensity Objects (%) [5]: 0%
Population Membrane Permeable-Phenotype (%) [5]: 1.31% and 1.35%
Population Mitochondria Different-Phenotype (%) [5]: 0.13% and 8.52%
Population Mitotic Cells (%) [5]: 51.11% and 48.72%
Population Normal (%) [5]: 100%
Population Pyknosed Nuclei (%) [5]: 10.11% and 14.13%
Population Tubulin-Different-Phenotype (%) [5]: 2.1% and 0.45%
Population Apoptotic (%) [6]: 53.75% and 63.55%
Population Fragmented Nuclei (%) [6]: 4.47% and 3.47%
Population Healthy Nuclei (%) [6]: 48.42% and 34.68%
Population Hoechst High Intensity Objects (%) [6]: 0.19% and 1.14%
Population Membrane Permeable-Phenotype (%) [6]: 12.31% and 18.33%
Population Mitotic Cells (%) [6]: 46.25% and 36.45%
Population Normal (%) [6]: 99.81% and 98.86%
Population Pyknosed Nuclei (%) [6]: 47.11% and 61.85%
Population Tubulin-Different-Phenotype (%) [6]: 44.62% and 53.33%

Nc1nc(-c2ccco2)c2cnn(Cc3ccccc3F)c2n1
Population Apoptotic (%) [1]: 82% and 92%
Population Fragmented Nuclei (%) [1]: 23%
Population Healthy Nuclei (%) [1]: 68% and 64%
Population Hoechst High Intensity Objects (%) [1]: 1% and 0%
Population Membrane Permeable-Phenotype (%) [1]: 4% and 12%
Population Mitochondria Different-Phenotype (%) [1]: 2% and 5%
Population Mitotic Cells (%) [1]: 17% and 7%
Population Normal (%) [1]: 98% and 99%
Population Pyknosed Nuclei (%) [1]: 8% and 12%
Population Tubulin-Different-Phenotype (%) [1]: 3% and 8%
Total Cell Count [1]: 280 and 109
Population Apoptotic (%) [2]: 87% and 77%
Population Fragmented Nuclei (%) [2]: 41% and 20%
Population Healthy Nuclei (%) [2]: 45% and 72%
Population Hoechst High Intensity Objects (%) [2]: 5% and 0%
Population Membrane Permeable-Phenotype (%) [2]: 10% and 5%
Population Mitochondria Different-Phenotype (%) [2]: 4% and 5%
Population Mitotic Cells (%) [2]: 12% and 22%
Population Normal (%) [2]: 94% and 99%
Population Pyknosed Nuclei (%) [2]: 12% and 7%
Population Tubulin-Different-Phenotype (%) [2]: 7% and 1%
Total Cell Count [2]: 197 and 125
Population Apoptotic (%) [3]: 96% and 84%
Population Fragmented Nuclei (%) [3]: 19% and 18%
Population Healthy Nuclei (%) [3]: 70% and 71%
Population Hoechst High Intensity Objects (%) [3]: 1% and 4%
Population Membrane Permeable-Phenotype (%) [3]: 4% and 10%
Population Mitochondria Different-Phenotype (%) [3]: 1% and 3%
Population Normal (%) [3]: 98% and 95%
Population Pyknosed Nuclei (%) [3]: 9% and 10%
Population Tubulin-Different-Phenotype (%) [3]: 2% and 8%
Total Cell Count [3]: 332 and 127
Population Apoptotic (%) [4]: 82% and 90%
Population Fragmented Nuclei (%) [4]: 38% and 19%
Population Healthy Nuclei (%) [4]: 53% and 73%
Population Hoechst High Intensity Objects (%) [4]: 5% and 1%
Population Membrane Permeable-Phenotype (%) [4]: 7% and 5%
Population Mitochondria Different-Phenotype (%) [4]: 3% and 0%
Population Mitotic Cells (%) [4]: 17% and 9%
Population Normal (%) [4]: 94% and 98%
Population Pyknosed Nuclei (%) [4]: 7%
Population Tubulin-Different-Phenotype (%) [4]: 5% and 4%
Total Cell Count [4]: 230 and 157
Population Apoptotic (%) [5]: 94% and 95%
Population Fragmented Nuclei (%) [5]: 17% and 16%
Population Healthy Nuclei (%) [5]: 74% and 67%
Population Hoechst High Intensity Objects (%) [5]: 1% and 6%
Population Membrane Permeable-Phenotype (%) [5]: 2% and 5%
Population Mitochondria Different-Phenotype (%) [5]: 2% and 5%
Population Mitotic Cells (%) [5]: 5% and 4%
Population Normal (%) [5]: 98% and 93%
Population Pyknosed Nuclei (%) [5]: 7% and 15%
Population Tubulin-Different-Phenotype (%) [5]: 2% and 1%
Population Apoptotic (%) [6]: 95% and 86%
Population Fragmented Nuclei (%) [6]: 37% and 23%
Population Healthy Nuclei (%) [6]: 51% and 69%
Population Hoechst High Intensity Objects (%) [6]: 11% and 2%
Population Membrane Permeable-Phenotype (%) [6]: 17% and 12%
Population Mitochondria Different-Phenotype (%) [6]: 6%
Population Mitotic Cells (%) [6]: 4% and 13%
Population Normal (%) [6]: 88% and 97%
Population Pyknosed Nuclei (%) [6]: 10% and 7%
Population Tubulin-Different-Phenotype (%) [6]: 11% and 6%
Total Cell Count [6]: 252 and 196

From ChEMBL document CHEMBL5724801, “EUbOPEN Chemogenomics Library - Multiplex” (2024)
